The text below walks through data of ChEMBL document CHEMBL1143652, “Joys of molecules. 2. Endeavors in chemical biology and medicinal chemistry” (J Med Chem, 2005).

For assay [1], the system named is A2780. The experiment in a line: Inhibitory concentration against A2780/AD10 cell line; Inactive upto 1 uM. Format: functional, cell-based, Homo sapiens.
The test system of assay [2] is MCF7. Kind of assay: Inhibitory concentration against MCF-7 human breast carcinoma cell line; Inactive upto 1 uM. Format: functional, cell-based.
The test system of assay [3] is 1A9/ptx-10. The experiment in a line: Inhibitory concentration against 1A9/PTX10 cell line; Inactive upto 1 uM. The class given is functional, cell-based, Homo sapiens.
Assay [4] deals with PC-3. The experiment in a line: Inhibitory concentration against PC-3 human prostate carcinoma cell line; Inactive upto 1 uM. The class given is functional, cell-based.
Assay [5] deals with 1A9. The experiment in a line: Inhibitory concentration against 1A9 human ovarian carcinoma cell line; Inactive upto 1 uM. The class given is functional, cell-based.
Assay [6] concerns A549. The experiment in a line: Inhibitory concentration against A549 human lung carcinoma cell line; Inactive upto 1 uM. The class given is functional, cell-based.
Assay [7] concerns the target cAMP-dependent protein kinase (PKA) (Homo sapiens, UniProt P22694+P17612+P22612). Kind of assay: Inhibitory constant against the protein kinase A. The class given is protein assay.
Assay [8] has as its target Protein kinase C (PKC). The experiment in a line: Inhibitory activity against protein kinase C. The class given is protein assay.
Assay [9] has as its system A2780. Kind of assay: Inhibitory concentration against A2780/AD10 cell line; Range is 10-15 nM. The class given is functional, cell-based. Conditions: Homo sapiens; call rule not given here.
Assay [10] deals with 1A9/ptx-10. The experiment in a line: Inhibitory concentration against 1A9/PTX10 cell line; Range is 10-15 nM. The class given is functional, cell-based. Conditions: Homo sapiens.
For assay [11], the system named is A549. Kind of assay: Inhibitory concentration against A549 human lung carcinoma cell line; Range is 10-15 nM. Format: functional, cell-based.
Assay [12] concerns 1A9. The experiment in a line: Inhibitory concentration against 1A9 human ovarian carcinoma cell line; Range is 10-15 nM. The class given is functional, cell-based.
Assay [13] concerns PC-3. Kind of assay: Inhibitory concentration against PC-3 human prostate carcinoma cell line; Range is 10-15 nM. Format: functional, cell-based.
The subject of assay [14] is MCF7. Kind of assay: Inhibitory concentration against MCF-7 human breast carcinoma cell line; Range is 10-15 nM. The class given is functional, cell-based.
Assay [15] deals with Staphylococcus aureus. The experiment in a line: Minimum inhibitory concentration against methicillin resistant Staphylococcus aureus (MRSA). Format: functional.
Assay [16] concerns the target Tubulin beta-4B chain (Homo sapiens) (UniProt P68371). Kind of assay: (§1) Tubulin polymerization at a concentration of 100 uM incubated for 90 minutes. Put shortly: (§2)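 Tubulin polymerization was read as percent polymerization, with test drug at 100 µM and a 90 min incubation.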
The subject of assay [17] is 1A9. The experiment in a line: Inhibitory concentration against human ovarian 1A9 tumor cells. Format: functional, cell-based.
Assay [18] deals with Tubulin beta-4B chain (Homo sapiens) (UniProt P68371). The assay is described as §1. The class given is functional. An outline of the steps:
as §2

Assay [19] deals with MOLT-4. The experiment in a line: Inhibitory concentration against MOLT-4 human T-cells; 10e-11. Format: functional, cell-based.
Assay [20] has as its system MOLT-4. Kind of assay: Inhibitory concentration against MOLT-4 human T-cells. Format: functional, cell-based.
Assay [21] has as its system Gallus gallus. The experiment in a line: In vivo inhibition of angiogenesis in the chick chorioallantoic membrane (CAM) assay. The class given is functional.
Assay [22] has as its target Polyunsaturated fatty acid 5-lipoxygenase (Homo sapiens, UniProt P09917). The experiment in a line: Effective concentration required to inhibit 5-lipoxygenase by 50%.
Assay [23] relates to A2780. The experiment in a line: Inhibitory concentration against A2780/AD10 cell line; Range is 2-5 nM. The class given is functional, cell-based. Conditions: Homo sapiens.
The subject of assay [24] is PC-3. Kind of assay: Inhibitory concentration against PC-3 human prostate carcinoma cell line; Range is 2-5 nM. The class given is functional, cell-based.
For assay [25], the system named is MCF7. Kind of assay: Inhibitory concentration against MCF-7 human breast carcinoma cell line; Range is 2-5 nM. Format: functional, cell-based.
In assay [26] the test system is 1A9/ptx-10. Kind of assay: Inhibitory concentration against 1A9/PTX10 cell line; Range is 2-5 nM. The class given is functional, cell-based. Conditions: Homo sapiens.
Assay [27] relates to 1A9. The experiment in a line: Inhibitory concentration against 1A9 human ovarian carcinoma cell line; Range is 2-5 nM. The class given is functional, cell-based.
For assay [28], the system named is A549. Kind of assay: Inhibitory concentration against A549 human lung carcinoma cell line; Range is 2-5 nM. Format: functional, cell-based.
The target of assay [29] is T1, Peroxisome proliferator-activated receptor delta (Homo sapiens, UniProt Q03181). The experiment in a line: Effective concentration against PPAR delta receptor.
T1 sequence (Q03181 whole entry): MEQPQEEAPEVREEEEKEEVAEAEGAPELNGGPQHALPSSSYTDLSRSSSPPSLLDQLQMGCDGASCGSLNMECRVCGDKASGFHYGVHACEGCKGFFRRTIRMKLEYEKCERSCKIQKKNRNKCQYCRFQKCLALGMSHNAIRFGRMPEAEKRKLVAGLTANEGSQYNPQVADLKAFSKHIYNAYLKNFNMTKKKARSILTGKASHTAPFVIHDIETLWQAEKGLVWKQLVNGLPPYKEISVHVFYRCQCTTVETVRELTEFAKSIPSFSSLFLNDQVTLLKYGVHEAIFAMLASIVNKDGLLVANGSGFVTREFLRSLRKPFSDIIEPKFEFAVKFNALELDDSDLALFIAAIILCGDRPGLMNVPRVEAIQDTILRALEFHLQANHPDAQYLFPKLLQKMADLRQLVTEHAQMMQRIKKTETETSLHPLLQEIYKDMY
The target in assay [30] is T1, Peroxisome proliferator-activated receptor delta. The experiment in a line: Effective concentration towards PPAR delta.
Assay [31] concerns MOLT-4. Kind of assay: Inhibitory concentration against MOLT-4 human T-cells; 10e-12. Format: functional, cell-based.
For assay [32], the target named is T2, Sodium channel alpha subunits; brain (Types I, II, III) (Homo sapiens, UniProt P35498+Q99250+Q9NY46). The experiment in a line: Inhibitory concentration against synaptosome using [3H]PbTx-3.
T2 sequence (Q99250 whole entry, looked up, other chains not shown): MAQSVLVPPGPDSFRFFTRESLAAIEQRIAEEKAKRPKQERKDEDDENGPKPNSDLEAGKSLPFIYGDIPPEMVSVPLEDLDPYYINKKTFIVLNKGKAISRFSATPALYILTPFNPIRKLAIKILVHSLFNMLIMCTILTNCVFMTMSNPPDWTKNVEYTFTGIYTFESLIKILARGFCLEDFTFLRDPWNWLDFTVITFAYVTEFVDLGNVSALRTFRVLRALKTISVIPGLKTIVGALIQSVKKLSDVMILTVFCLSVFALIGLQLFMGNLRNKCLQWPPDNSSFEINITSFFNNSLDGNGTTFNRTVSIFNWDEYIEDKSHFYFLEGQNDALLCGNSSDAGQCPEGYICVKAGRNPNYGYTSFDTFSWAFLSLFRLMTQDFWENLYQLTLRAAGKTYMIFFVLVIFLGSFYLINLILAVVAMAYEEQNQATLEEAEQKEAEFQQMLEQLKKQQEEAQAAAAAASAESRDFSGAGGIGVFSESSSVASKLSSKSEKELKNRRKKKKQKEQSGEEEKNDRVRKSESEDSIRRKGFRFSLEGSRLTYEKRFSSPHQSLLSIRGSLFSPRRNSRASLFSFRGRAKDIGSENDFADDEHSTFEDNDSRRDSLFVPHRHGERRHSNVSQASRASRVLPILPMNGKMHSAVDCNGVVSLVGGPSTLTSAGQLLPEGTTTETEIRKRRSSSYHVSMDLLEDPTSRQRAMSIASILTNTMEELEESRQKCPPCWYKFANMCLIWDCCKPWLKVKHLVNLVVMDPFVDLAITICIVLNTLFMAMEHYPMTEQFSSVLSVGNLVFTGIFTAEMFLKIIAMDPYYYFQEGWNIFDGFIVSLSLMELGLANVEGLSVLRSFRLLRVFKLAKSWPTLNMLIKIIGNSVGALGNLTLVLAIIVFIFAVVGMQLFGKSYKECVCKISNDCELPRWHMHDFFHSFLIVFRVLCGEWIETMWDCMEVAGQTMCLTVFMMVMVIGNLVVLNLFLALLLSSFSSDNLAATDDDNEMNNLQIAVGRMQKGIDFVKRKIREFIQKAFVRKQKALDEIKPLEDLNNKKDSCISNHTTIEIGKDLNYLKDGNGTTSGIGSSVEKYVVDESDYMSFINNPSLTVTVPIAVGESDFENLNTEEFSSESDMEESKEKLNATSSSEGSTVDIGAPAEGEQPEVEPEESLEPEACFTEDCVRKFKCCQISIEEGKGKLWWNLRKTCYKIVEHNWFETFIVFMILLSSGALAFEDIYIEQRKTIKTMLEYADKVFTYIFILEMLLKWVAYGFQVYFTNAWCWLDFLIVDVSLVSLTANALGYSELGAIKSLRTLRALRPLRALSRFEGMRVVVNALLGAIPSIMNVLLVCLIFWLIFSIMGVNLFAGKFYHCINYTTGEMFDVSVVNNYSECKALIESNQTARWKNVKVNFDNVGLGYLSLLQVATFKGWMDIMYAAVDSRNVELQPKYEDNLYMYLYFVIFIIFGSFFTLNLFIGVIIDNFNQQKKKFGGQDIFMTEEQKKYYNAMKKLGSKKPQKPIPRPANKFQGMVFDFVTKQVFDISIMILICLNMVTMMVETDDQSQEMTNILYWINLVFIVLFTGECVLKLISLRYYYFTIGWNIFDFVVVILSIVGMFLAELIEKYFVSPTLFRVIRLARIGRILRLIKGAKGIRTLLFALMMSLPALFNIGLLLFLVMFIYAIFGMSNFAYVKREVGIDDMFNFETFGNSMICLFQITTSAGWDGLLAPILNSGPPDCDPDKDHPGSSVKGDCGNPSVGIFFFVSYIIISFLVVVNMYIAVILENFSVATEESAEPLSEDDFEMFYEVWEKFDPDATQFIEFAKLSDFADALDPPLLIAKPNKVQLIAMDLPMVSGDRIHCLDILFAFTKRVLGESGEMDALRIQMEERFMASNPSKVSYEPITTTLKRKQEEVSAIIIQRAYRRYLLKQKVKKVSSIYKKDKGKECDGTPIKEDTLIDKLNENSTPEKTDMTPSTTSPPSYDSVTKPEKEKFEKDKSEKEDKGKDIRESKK
T2 sequence (Q9NY46 whole entry, looked up, other chains not shown): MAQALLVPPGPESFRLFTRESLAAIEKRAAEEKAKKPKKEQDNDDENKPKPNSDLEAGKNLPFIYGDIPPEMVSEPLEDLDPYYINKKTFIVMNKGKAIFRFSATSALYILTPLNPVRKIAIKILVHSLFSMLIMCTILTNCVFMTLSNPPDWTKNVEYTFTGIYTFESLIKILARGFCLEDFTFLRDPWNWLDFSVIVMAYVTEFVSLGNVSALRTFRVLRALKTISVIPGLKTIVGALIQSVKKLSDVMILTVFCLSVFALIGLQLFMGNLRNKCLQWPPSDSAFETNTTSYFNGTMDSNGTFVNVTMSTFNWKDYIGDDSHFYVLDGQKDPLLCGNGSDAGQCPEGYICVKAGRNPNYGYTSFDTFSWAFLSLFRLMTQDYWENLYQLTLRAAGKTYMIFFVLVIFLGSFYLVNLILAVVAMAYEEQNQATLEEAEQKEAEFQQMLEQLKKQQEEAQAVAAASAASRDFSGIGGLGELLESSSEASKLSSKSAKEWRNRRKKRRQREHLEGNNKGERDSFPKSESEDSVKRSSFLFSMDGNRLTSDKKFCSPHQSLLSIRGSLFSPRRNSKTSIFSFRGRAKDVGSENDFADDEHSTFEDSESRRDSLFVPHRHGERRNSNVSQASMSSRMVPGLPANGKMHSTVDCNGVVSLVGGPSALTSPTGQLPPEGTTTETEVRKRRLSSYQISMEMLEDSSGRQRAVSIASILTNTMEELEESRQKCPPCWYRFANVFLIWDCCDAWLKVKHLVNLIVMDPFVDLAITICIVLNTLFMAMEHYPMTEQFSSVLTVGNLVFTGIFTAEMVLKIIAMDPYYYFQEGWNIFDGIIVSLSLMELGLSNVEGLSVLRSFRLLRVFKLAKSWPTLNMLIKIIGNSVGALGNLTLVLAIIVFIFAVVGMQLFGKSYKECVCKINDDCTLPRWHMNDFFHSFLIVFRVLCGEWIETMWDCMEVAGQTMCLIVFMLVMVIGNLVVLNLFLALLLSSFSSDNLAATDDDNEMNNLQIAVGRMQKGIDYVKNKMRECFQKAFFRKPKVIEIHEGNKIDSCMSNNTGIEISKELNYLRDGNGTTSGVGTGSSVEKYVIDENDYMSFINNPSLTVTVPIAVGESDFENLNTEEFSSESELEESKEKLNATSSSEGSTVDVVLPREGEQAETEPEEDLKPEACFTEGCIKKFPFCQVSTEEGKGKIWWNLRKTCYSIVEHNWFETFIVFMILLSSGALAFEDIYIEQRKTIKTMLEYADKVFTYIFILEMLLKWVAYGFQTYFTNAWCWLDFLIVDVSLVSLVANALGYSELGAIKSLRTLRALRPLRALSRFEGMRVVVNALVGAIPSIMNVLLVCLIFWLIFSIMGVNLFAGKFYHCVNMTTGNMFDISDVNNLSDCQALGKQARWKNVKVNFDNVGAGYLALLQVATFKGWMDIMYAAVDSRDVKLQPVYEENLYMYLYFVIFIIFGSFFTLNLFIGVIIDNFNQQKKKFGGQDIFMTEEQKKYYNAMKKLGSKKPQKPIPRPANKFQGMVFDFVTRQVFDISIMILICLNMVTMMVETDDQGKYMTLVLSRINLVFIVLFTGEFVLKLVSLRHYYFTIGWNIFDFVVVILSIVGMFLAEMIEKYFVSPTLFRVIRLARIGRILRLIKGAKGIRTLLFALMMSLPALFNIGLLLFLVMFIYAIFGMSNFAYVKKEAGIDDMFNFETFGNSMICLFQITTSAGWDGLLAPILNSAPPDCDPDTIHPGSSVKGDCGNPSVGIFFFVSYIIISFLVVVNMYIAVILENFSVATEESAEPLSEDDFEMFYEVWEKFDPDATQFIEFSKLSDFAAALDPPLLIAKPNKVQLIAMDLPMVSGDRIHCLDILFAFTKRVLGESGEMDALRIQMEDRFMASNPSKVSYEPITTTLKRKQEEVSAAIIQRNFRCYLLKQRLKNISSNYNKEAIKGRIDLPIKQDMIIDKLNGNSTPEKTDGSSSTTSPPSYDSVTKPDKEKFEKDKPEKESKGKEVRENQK
Assay [33] concerns the target T2, Sodium channel alpha subunits; brain (Types I, II, III).
Assay [34] shares this target. Kind of assay: Inhibitory concentration against synaptosomes using [3H]PbTx-3. Format: subcellular.

SMILES strings stand for the structures. Values after ≈ are worked out from the molar mass of the structure shown.

Sequence of Tubulin beta-4B chain (Homo sapiens) (P68371 whole entry): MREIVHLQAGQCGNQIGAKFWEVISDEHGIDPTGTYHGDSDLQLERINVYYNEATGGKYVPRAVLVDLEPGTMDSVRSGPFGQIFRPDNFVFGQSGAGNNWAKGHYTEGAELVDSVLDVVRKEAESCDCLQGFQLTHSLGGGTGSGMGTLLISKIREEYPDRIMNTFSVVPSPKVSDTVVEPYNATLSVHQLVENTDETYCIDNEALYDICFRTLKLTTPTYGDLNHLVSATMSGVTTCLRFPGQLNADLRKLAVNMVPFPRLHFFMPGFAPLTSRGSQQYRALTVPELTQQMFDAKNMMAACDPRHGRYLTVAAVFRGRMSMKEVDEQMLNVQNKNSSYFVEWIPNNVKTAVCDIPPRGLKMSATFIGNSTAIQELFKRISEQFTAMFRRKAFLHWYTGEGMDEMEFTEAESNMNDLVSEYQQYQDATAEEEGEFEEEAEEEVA

Regarding `CC(C)[C@H](O)C(=O)N[C@H]1Cc2ccc(O)c(c2)[C@]2(C(=O)Nc3ccccc32)C2=C(CO)N=C(O2)[C@H](C(C)C)NC1=O`, the IC50 result in [1], in assay [2], in assay [3], in assay [4], in assay [5] and in assay [6] was “Inactive” throughout.

For the compound `O=C(N[C@@H]1CNCCC[C@H]1OC(=O)c1cc(O)c(C(=O)c2ccccc2C(=O)O)c(O)c1)c1ccc(O)cc1`, the Ki (as a rule, a measure of affinity in units of concentration, obtained from inhibition or displacement) in assay [7] amounted to 3.9 nM; in assay [8], 640 nM.

`CC(C)[C@@H]1NC(=O)[C@@H](NC(=O)OCc2ccccc2)Cc2ccc3c(c2)[C@]2(C4=C(C=O)N=C1O4)c1cccc(Br)c1N[C@@H]2O3`: the IC50 result in assay [1], in [2], in assay [3], in [4], in [5] and in assay [6] was “Inactive” in each case.

As to `CC(C)[C@@H]1NC(=O)[C@@H](NC(=O)[C@H](O)C(C)C)Cc2ccc3c(c2)[C@]24C5=C(N=C1O5)c1nc(Cl)c(o1)-c1c(Cl)[nH]c5cccc(c15)-c1cccc2c1N[C@@H]4O3`, the IC50 in assay [9], in assay [10], in assay [11], in [12], in assay [13] and in [14] was 15 nM each time.

As for `CC1(C)C=Cc2cc(-c3ccco3)cc(/C=C(/C#N)c3ccc(O)cc3)c2O1`, the MIC (usually the least concentration at which growth counts as inhibited) in assay [15] stood at 2 µg/mL (≈ 5.41 µM); in assay [15] (Staphylococcus aureus, read-out: MIC), 2 µg/mL (≈ 5.41 µM).

On to `CO[C@]12C=C[C@](C)(O1)[C@@H](OC(=O)/C=C/c1cn(C)cn1)C[C@H]1C(C)=CC[C@H](C(C)C)[C@H]1/C=C\2COC1OCC(O)C(O)C1OC(C)=O` (some centres undefined), for which the TP in assay [16] and in assay [18] was 54% in each case. In addition, the IC50 – broadly, the point on the concentration scale where inhibition reaches its midpoint – in assay [17] amounted to 40 nM.

Consider `COC(=O)N/C(C)=C1/C(=C/COC(=O)c2ccc([N+](=O)[O-])cc2)[C@@](O)(CC=O)C#C/C=C\C#C[C@@H]1O`, for which the IC50 in assay [19] and in [20] was 0.044 nM each time.

For `O=C(N[C@@H]1CNCCC[C@H]1OC(=O)c1ccc(C(=O)c2c(O)cccc2C(=O)O)cc1)c1ccc(O)cc1`, the Ki in assay [7] is recorded as 3.4 nM; in assay [8], 80 nM.

With `N=C(N)NCCOc1ccc(C(=O)NC[C@H](NS(=O)(=O)c2ccccc2)C(=O)O)cc1[N+](=O)[O-]`, the Dose in [21] is given as 30 ug/embryo.

Turning to `O=C(O)CCC[C@H](O)\C=C/C=C/C=C/[C@H](O)C/C=C\CCCCC(F)(F)F`, the response in assay [22] was half-maximal at 3 nM (EC50).

With `[H][C@]12Nc3c4cccc3[C@]13C1=C(N=C(O1)[C@H](C(C)C)NC(=O)[C@@H](NC(=O)[C@@H](O)C(C)C)Cc1ccc(c3c1)O2)c1nc(Cl)c(o1)-c1c(Cl)[nH]c2cccc-4c12` [DIAZONAMIDE A], the half-inhibitory concentration (IC50) in assay [23], in assay [24], in assay [25], in assay [26], in [27] and in assay [28] was 5 nM throughout.

Regarding `CC(C)N(Cc1cccc2c1OC(C)(C)C=C2)C(=O)c1ccc(-c2ccccc2)cc1`, the values for the concentration for a half-maximal effect (EC50) in assay [29] and in assay [30] were 1 nM and 1000 nM, respectively.

With `COC(=O)N/C(C)=C1/C(=C/CSSSC)[C@@](O)(CC=O)C#C/C=C\C#C[C@@H]1O`, the IC50 was 1.2 pM in assay [31] and 0.0012 nM in assay [20].

For `C=C(C=O)C[C@@H]1C[C@H](O)[C@]2(C)O[C@@H]3C[C@@H]4O[C@@H]5C[C@]6(C)O[C@]7(C)CC[C@@H]8O[C@@H]9C[C@]%10(C)O[C@@H]%11C(C)=CC(=O)O[C@H]%11C[C@H]%10O[C@H]9C[C@@H](C)[C@H]8O[C@H]7C[C@H]6O[C@@]5(C)C/C=C\[C@H]4O[C@H]3C[C@H]2O1` [BREVETOXIN B], the IC50 in assay [32] and in assay [34] was 15.02 nM each time. For the same compound, the Binding in assay [33] amounted to 18 nM.
